Assay results published in ChEMBL document CHEMBL2086252, “Syntheses and evaluation of anticonvulsant activity of novel branched alkyl carbamates” (J Med Chem, 2012).
Active and inactive are the calls of the source. No cut-off for these calls is given here.

Assays:
Mus musculus [1] = test: Anticonvulsant activity in albino CF1 mouse assessed as protection against maximal electroshock-induced seizures at 100 mg/kg, ip after 0.5 hrs; format: functional, organism-based; parameters: dose 100 mg/kg
Outline: (§1)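 Mice dosed ip at 30, 100 or 300 mg/kg, then tested 0.5 h and 4 h after administration in the MES or scMet test. Protection was recorded as animals protected over animals tested. Neurotoxicity was recorded as motor impairment or sedation, as animals affected over animals tested.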

Rattus norvegicus [2] = test: Neurotoxicity in pilocarpine-induced status epilepticus Sprague-Dawley albino rat model assessed as minimal motor impairment at 30 mg/kg, ip after 0.5 hrs by rotarod test; format: toxicity, organism-based; parameters: dose 30 mg/kg, route intraperitoneal; settings: in vivo
Outline: (§2)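 Rat pilocarpine status epilepticus model: test carbamate given at 0 or 30 min after the first observed Racine stage 3 motor seizure, which marks SE onset. Neurotoxicity was scored within the same model.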

Rattus norvegicus [3] = test: Neurotoxicity in pilocarpine-induced status epilepticus Sprague-Dawley albino rat model assessed as minimal motor impairment at 100 mg/kg, ip after 0.5 hrs by rotarod test; format: toxicity, organism-based; parameters: dose 100 mg/kg, route intraperitoneal; settings: in vivo
Mus musculus [4] = test: Anticonvulsant activity in albino CF1 mouse assessed as protection against subcutaneous metrazol-induced seizures at 100 mg/kg, ip after 4 hrs; format: functional, organism-based; parameters: dose 100 mg/kg; outline: as §1
Mus musculus [5] = test: Anticonvulsant activity in albino CF1 mouse assessed as protection against subcutaneous metrazol-induced seizures at 300 mg/kg, ip after 0.5 hrs; format: functional, organism-based; parameters: dose 300 mg/kg; outline: as §1
Rattus norvegicus [6] = test: Anticonvulsant activity in Sprague-Dawley albino rat assessed as protection against maximal electroshock-induced seizures at 30 mg/kg, po after 4 hrs; format: functional, organism-based; parameters: dose 30 mg/kg
Outline: (§3)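 Rats dosed orally. Anti-MES protection was scored as animals protected over animals tested at each time after dosing. Neurotoxicity was scored as motor impairment or sedation, as animals affected over animals tested.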

Rattus norvegicus [7] = test: Neurotoxicity in pilocarpine-induced status epilepticus Sprague-Dawley albino rat model assessed as minimal motor impairment at 30 mg/kg, ip after 1 hr by rotarod test; format: toxicity, organism-based; parameters: dose 30 mg/kg, route intraperitoneal; settings: in vivo; outline: as §2
Rattus norvegicus [8] = test: Anticonvulsant activity in Sprague-Dawley albino rat assessed as protection against maximal electroshock-induced seizures at 30 mg/kg, po after 15 mins; format: functional, organism-based; parameters: dose 30 mg/kg; outline: as §3
Rattus norvegicus [9] = test: Neurotoxicity in pilocarpine-induced status epilepticus Sprague-Dawley albino rat model assessed as minimal motor impairment at 300 mg/kg, ip after 4 hrs by rotarod test; format: toxicity, organism-based; parameters: dose 300 mg/kg, route intraperitoneal; settings: in vivo; outline: as §2
Mus musculus [10] = test: Anticonvulsant activity in albino CF1 mouse assessed as protection against maximal electroshock-induced seizures at 30 mg/kg, ip after 4 hrs; format: functional, organism-based; parameters: dose 30 mg/kg; outline: as §1
Rattus norvegicus [11] = test: Neurotoxicity in pilocarpine-induced status epilepticus Sprague-Dawley albino rat model assessed as minimal motor impairment at 100 mg/kg, ip after 2 hrs by rotarod test; format: toxicity, organism-based; parameters: dose 100 mg/kg, route intraperitoneal; settings: in vivo
Mus musculus [12] = test: Anticonvulsant activity in albino CF1 mouse assessed as protection against maximal electroshock-induced seizures at 300 mg/kg, ip after 4 hrs; format: functional, organism-based; parameters: dose 300 mg/kg; outline: as §1
Rattus norvegicus [13] = test: Neurotoxicity in pilocarpine-induced status epilepticus Sprague-Dawley albino rat model assessed as minimal motor impairment at 30 mg/kg, ip after 2 hrs by rotarod test; format: toxicity, organism-based; parameters: dose 30 mg/kg, route intraperitoneal; settings: in vivo; outline: as §2
Rattus norvegicus [14] = test: Neurotoxicity in pilocarpine-induced status epilepticus Sprague-Dawley albino rat model assessed as minimal motor impairment at 300 mg/kg, ip after 0.5 hrs by rotarod test; format: toxicity, organism-based; parameters: dose 300 mg/kg, route intraperitoneal; settings: in vivo; outline: as §2
Rattus norvegicus [15] = test: Neurotoxicity in pilocarpine-induced status epilepticus Sprague-Dawley albino rat model assessed as minimal motor impairment at 30 mg/kg, ip after 0.25 hr by rotarod test; format: toxicity, organism-based; parameters: dose 30 mg/kg, route intraperitoneal; settings: in vivo; outline: as §2
Mus musculus [16] = test: Anticonvulsant activity in albino CF1 mouse assessed as protection against subcutaneous metrazol-induced seizures at 30 mg/kg, ip after 0.5 hrs; format: functional, organism-based; parameters: dose 30 mg/kg; outline: as §1
Rattus norvegicus [17] = test: Neurotoxicity in Sprague-Dawley albino rat assessed as minimal motor impairment at 30 mg/kg, po by rotarod test; format: toxicity, organism-based; parameters: dose 30 mg/kg, route oral; settings: in vivo; outline: as §3
Mus musculus [18] = test: Neurotoxicity in albino CF1 mouse assessed as minimal motor impairment at 100 mg/kg, ip after 0.5 hrs by rotarod test; format: toxicity, organism-based; parameters: dose 100 mg/kg, route intraperitoneal; settings: in vivo; outline: as §1
Mus musculus [19] = test: Anticonvulsant activity in albino CF1 mouse assessed as protection against subcutaneous metrazol-induced seizures at 300 mg/kg, ip after 4 hrs; format: functional, organism-based; parameters: dose 300 mg/kg; outline: as §1
Rattus norvegicus [20] = test: Neurotoxicity in pilocarpine-induced status epilepticus Sprague-Dawley albino rat model assessed as minimal motor impairment at 300 mg/kg, ip after 1 hr by rotarod test; format: toxicity, organism-based; parameters: dose 300 mg/kg, route intraperitoneal; settings: in vivo; outline: as §2
Mus musculus [21] = test: Anticonvulsant activity in albino CF1 mouse assessed as protection against subcutaneous metrazol-induced seizures at 100 mg/kg, ip after 0.5 hrs; format: functional, organism-based; parameters: dose 100 mg/kg; outline: as §1
Rattus norvegicus [22] = test: Neurotoxicity in pilocarpine-induced status epilepticus Sprague-Dawley albino rat model assessed as minimal motor impairment at 100 mg/kg, ip after 4 hrs by rotarod test; format: toxicity, organism-based; parameters: dose 100 mg/kg, route intraperitoneal; settings: in vivo
Rattus norvegicus [23] = test: Anticonvulsant activity in Sprague-Dawley albino rat assessed as protection against maximal electroshock-induced seizures at 30 mg/kg, po after 30 mins; format: functional, organism-based; parameters: dose 30 mg/kg; outline: as §3
Rattus norvegicus [24] = test: Neurotoxicity in pilocarpine-induced status epilepticus Sprague-Dawley albino rat model assessed as minimal motor impairment at 300 mg/kg, ip after 0.25 hr by rotarod test; format: toxicity, organism-based; parameters: dose 300 mg/kg, route intraperitoneal; settings: in vivo; outline: as §2
Mus musculus [25] = test: Neurotoxicity in albino CF1 mouse assessed as minimal motor impairment at 30 mg/kg, ip after 0.5 hrs by rotarod test; format: toxicity, organism-based; parameters: dose 30 mg/kg, route intraperitoneal; settings: in vivo; outline: as §1
Mus musculus [26] = test: Neurotoxicity in albino CF1 mouse assessed as minimal motor impairment at 300 mg/kg, ip after 0.5 hrs by rotarod test; format: toxicity, organism-based; parameters: dose 300 mg/kg, route intraperitoneal; settings: in vivo; outline: as §1
Mus musculus [27] = test: Anticonvulsant activity in albino CF1 mouse assessed as protection against subcutaneous metrazol-induced seizures at 30 mg/kg, ip after 4 hrs; format: functional, organism-based; parameters: dose 30 mg/kg; outline: as §1
Mus musculus [28] = test: Neurotoxicity in albino CF1 mouse assessed as minimal motor impairment at 100 mg/kg, ip after 4 hrs by rotarod test; format: toxicity, organism-based; parameters: dose 100 mg/kg, route intraperitoneal; settings: in vivo; outline: as §1
Rattus norvegicus [29] = test: Neurotoxicity in pilocarpine-induced status epilepticus Sprague-Dawley albino rat model assessed as minimal motor impairment at 30 mg/kg, ip after 4 hrs by rotarod test; format: toxicity, organism-based; parameters: dose 30 mg/kg, route intraperitoneal; settings: in vivo; outline: as §2
Mus musculus [30] = test: Anticonvulsant activity in albino CF1 mouse assessed as protection against maximal electroshock-induced seizures at 100 mg/kg, ip after 4 hrs; format: functional, organism-based; parameters: dose 100 mg/kg; outline: as §1
Mus musculus [31] = test: Neurotoxicity in albino CF1 mouse assessed as minimal motor impairment at 30 mg/kg, ip after 4 hrs by rotarod test; format: toxicity, organism-based; parameters: dose 30 mg/kg, route intraperitoneal; settings: in vivo; outline: as §1
Mus musculus [32] = test: Anticonvulsant activity in albino CF1 mouse assessed as protection against maximal electroshock-induced seizures at 30 mg/kg, ip after 0.5 hrs; format: functional, organism-based; parameters: dose 30 mg/kg; outline: as §1
Rattus norvegicus [33] = test: Neurotoxicity in pilocarpine-induced status epilepticus Sprague-Dawley albino rat model assessed as minimal motor impairment at 100 mg/kg, ip after 0.25 hr by rotarod test; format: toxicity, organism-based; parameters: dose 100 mg/kg, route intraperitoneal; settings: in vivo
Mus musculus [34] = test: Neurotoxicity in albino CF1 mouse assessed as minimal motor impairment at 300 mg/kg, ip after 4 hrs by rotarod test; format: toxicity, organism-based; parameters: dose 300 mg/kg, route intraperitoneal; settings: in vivo; outline: as §1
Mus musculus [35] = test: Anticonvulsant activity in albino CF1 mouse assessed as protection against maximal electroshock-induced seizures at 300 mg/kg, ip after 0.5 hrs; format: functional, organism-based; parameters: dose 300 mg/kg; outline: as §1

## CCC(COC(N)=O)CC(C)C (racemic)
Mus musculus [1]
  Activity: inactive
Rattus norvegicus [2]
  Activity: Non-toxic
Rattus norvegicus [3]
  Activity: Toxic
Mus musculus [4]
  Activity: inactive
Mus musculus [5]
  Activity: Active
Rattus norvegicus [6]
  Activity: inactive
Rattus norvegicus [7]
  Activity: Non-toxic
Rattus norvegicus [8]
  Activity: inactive
Rattus norvegicus [9]
  Activity: Non-toxic
Mus musculus [10]
  Activity: inactive
Rattus norvegicus [11]
  Activity: Non-toxic
Mus musculus [12]
  Activity: inactive
Rattus norvegicus [13]
  Activity: Non-toxic
Rattus norvegicus [14]
  Activity: Toxic
Rattus norvegicus [15]
  Activity: Non-toxic
Mus musculus [16]
  Activity: inactive
Rattus norvegicus [17]
  Activity: Non-toxic
Mus musculus [18]
  Activity: Non-toxic
Mus musculus [19]
  Activity: inactive
Rattus norvegicus [20]
  Activity: Toxic
Mus musculus [21]
  Activity: inactive
Rattus norvegicus [22]
  Activity: Non-toxic
Rattus norvegicus [23]
  Activity: inactive
Rattus norvegicus [24]
  Activity: Toxic
Mus musculus [25]
  Activity: Non-toxic
Mus musculus [26]
  Activity: Toxic
Mus musculus [27]
  Activity: inactive
Mus musculus [28]
  Activity: Non-toxic
Rattus norvegicus [29]
  Activity: Non-toxic
Mus musculus [30]
  Activity: inactive
Mus musculus [31]
  Activity: Non-toxic
Mus musculus [32]
  Activity: inactive
Rattus norvegicus [33]
  Activity: Toxic
Mus musculus [34]
  Activity: Non-toxic
Mus musculus [35]
  Activity: Active
